Peptide text beside a SMILES is read from it.
Columns and labels:
Integrin alpha-4/beta-1 = Integrin alpha-4/beta-1 (Homo sapiens, UniProt P05556+P13612); test: Inhibitory concentration affording 50% inhibition of alpha4-beta1 integrin binding to VCAM-1, using ELISA assay.; type: protein-complex assay
In short: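 α4β1 extracted from Ramos cell membranes (lectin chromatography, gel filtration in 1% octylglucoside), with 1 mM MnCl2 throughout. Wells coated with 4 µg/mL recombinant soluble human VCAM-1 (5 N-terminal Ig domains, from CHO cells) and blocked with 1% BSA. Inhibitor and receptor 2 h at 37 °C in Tris pH 7.4. Bound receptor detected with anti-β1 mAb 2D4.6, then HRP anti-mouse and TMB at 450 nm. IC50 at half-maximal absorbance.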

Integrin alpha-4/beta-7 = target: T1, Integrin alpha-4/beta-7 (Homo sapiens, UniProt P13612+P26010); test: Ability to block the alpha4-beta7 integrin-MAdCAM-1 binding interaction using a protein ELISA format; type: protein-complex assay
T1 sequence (P13612 whole entry): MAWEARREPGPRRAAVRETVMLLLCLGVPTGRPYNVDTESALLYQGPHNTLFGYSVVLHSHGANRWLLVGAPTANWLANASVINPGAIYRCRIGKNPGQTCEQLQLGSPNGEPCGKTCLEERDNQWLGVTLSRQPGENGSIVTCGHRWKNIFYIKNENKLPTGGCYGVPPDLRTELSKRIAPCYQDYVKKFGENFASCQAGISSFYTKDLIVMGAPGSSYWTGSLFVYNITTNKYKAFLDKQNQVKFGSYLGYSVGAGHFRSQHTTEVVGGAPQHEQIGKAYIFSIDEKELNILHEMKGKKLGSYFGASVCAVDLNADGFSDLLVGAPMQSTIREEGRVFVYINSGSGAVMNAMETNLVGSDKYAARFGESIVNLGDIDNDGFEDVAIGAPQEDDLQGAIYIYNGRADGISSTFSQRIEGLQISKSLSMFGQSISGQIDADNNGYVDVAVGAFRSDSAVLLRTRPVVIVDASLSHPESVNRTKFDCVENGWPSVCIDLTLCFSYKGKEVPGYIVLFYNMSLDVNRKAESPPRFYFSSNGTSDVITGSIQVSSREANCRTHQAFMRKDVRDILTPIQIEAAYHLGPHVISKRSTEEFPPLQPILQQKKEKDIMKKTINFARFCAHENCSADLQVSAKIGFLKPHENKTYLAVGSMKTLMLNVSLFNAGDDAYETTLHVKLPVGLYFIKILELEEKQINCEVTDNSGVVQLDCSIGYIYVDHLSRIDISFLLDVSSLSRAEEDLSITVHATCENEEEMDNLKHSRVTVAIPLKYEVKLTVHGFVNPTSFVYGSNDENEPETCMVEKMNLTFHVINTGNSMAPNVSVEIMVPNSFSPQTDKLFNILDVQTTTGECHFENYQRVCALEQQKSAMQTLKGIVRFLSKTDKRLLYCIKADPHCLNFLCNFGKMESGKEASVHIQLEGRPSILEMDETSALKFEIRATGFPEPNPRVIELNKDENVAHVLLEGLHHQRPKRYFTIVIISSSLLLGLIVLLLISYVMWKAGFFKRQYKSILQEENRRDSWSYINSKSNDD
T1 sequence (P26010 whole entry): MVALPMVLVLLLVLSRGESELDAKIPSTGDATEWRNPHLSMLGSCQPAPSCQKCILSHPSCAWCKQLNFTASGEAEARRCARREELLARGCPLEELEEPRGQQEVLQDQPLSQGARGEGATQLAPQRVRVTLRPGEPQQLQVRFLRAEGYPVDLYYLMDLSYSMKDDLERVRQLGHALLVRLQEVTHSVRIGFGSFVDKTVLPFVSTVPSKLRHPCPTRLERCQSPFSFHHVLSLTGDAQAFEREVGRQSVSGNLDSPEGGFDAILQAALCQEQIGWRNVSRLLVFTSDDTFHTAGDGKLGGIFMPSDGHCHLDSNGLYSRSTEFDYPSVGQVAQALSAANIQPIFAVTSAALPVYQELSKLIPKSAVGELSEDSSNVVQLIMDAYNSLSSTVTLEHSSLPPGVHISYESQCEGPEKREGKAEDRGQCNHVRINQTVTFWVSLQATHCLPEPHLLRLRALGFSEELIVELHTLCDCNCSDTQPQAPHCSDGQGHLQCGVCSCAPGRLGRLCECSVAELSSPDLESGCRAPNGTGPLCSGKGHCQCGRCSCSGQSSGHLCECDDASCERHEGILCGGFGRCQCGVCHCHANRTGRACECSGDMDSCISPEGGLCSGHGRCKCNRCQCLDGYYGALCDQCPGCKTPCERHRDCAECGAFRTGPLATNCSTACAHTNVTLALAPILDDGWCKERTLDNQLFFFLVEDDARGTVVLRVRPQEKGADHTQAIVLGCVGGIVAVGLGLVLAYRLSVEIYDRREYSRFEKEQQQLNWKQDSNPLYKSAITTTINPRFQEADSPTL
In short: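 Plates coated overnight at 4 °C with anti-human α4 antibody 9F10 (2 µg/mL), blocked in Tris pH 7.5 buffer with 1 mM MnCl2, Tween-20 and 0.5% BSA, then loaded with α4β7 purified from transfected JY cells (2 µg/mL). Compounds (1 nM–200 µM final, triplicate) plus MAdCAM-1-Ig-HRP (1 µg/mL), 2 h room temperature. TMB read at 450 nm; IC50 at half-maximal absorbance.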

Integrin alpha-4/beta-1, sequence (P05556 whole entry, one chain of several, the tested form may be a part): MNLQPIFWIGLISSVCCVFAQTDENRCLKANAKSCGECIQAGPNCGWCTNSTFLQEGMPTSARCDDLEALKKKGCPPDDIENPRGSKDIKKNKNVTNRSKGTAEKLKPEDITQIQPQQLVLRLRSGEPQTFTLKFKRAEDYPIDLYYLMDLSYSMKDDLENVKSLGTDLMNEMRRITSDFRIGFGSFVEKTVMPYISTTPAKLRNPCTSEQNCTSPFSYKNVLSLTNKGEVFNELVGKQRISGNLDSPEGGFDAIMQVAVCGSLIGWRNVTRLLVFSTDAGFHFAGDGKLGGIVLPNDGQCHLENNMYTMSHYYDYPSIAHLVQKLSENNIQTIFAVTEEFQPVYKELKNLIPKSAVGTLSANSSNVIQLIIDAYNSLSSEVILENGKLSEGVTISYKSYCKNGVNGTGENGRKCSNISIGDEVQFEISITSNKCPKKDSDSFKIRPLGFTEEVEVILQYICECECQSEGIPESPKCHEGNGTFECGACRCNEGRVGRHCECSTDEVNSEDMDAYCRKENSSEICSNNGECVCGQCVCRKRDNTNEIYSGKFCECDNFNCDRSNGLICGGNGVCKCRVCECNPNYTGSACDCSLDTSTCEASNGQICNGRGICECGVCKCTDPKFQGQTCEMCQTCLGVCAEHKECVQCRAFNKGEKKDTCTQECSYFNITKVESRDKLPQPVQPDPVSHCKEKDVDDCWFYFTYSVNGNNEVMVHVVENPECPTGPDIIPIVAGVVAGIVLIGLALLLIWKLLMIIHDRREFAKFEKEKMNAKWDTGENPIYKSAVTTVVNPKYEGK

SMILES	IC50 (Integrin alpha-4/beta-1) [µM]	IC50 (Integrin alpha-4/beta-7) [µM]
C[C@@H](O)[C@@H]1NC(=O)[C@H](CC(=O)O)NC(=O)[C@H](CO)NC(=O)[C@H](CCCNC(=N)N)NC(=O)[C@@H](N)CSSC[C@@H](C(N)=O)NC(=O)[C@@H]2CCCN2C1=O	37	40
CC(C)C[C@@H]1NC(=O)[C@H]([C@@H](C)O)NC(=O)[C@H](CC(=O)O)NC(=O)[C@H](CO)NC(=O)[C@H](CCCNC(=N)N)NC(=O)[C@@H](N)CSSC[C@@H](C(=O)O)NC1=O	0.4	0.13
CC(C)C[C@@H]1NC(=O)[C@H](CO)NC(=O)[C@H](CC(=O)O)NC(=O)[C@H](CO)NC(=O)[C@H](CCCNC(=N)N)NC(=O)[C@@H](N)CSSC[C@@H](C(N)=O)NC1=O	14	0.29
CC(C)[C@@H]1NC(=O)[C@H]([C@@H](C)O)NC(=O)[C@H](CC(=O)O)NC(=O)[C@H](CO)NC(=O)[C@H](CCCNC(=N)N)NC(=O)[C@@H](N)CSSC[C@@H](C(N)=O)NC1=O	59	4.5
CC(C)C[C@@H]1NC(=O)[C@H]([C@@H](C)O)NC(=O)[C@H](C)NC(=O)[C@H](CO)NC(=O)[C@H](CCCN=C(N)N)NC(=O)[C@@H](N)CSSC[C@@H](C(N)=O)NC1=O (HELM PEPTIDE1{C.R.S.A.T.L.C.[am]}$PEPTIDE1,PEPTIDE1,1:R3-7:R3$$$V2.0)	> 100	> 100
CSCC[C@H](N)C(=O)N[C@@H](CC(=O)O)C(=O)N[C@H]1CSSC[C@@H](C(=O)NCC(N)=O)NC(=O)[C@H](CC(C)C)NC(=O)[C@H]([C@@H](C)O)NC(=O)[C@H](CC(=O)O)NC(=O)[C@H](CO)NC(=O)[C@H](CCCN=C(N)N)NC1=O (HELM PEPTIDE1{M.D.C.R.S.D.T.L.C.G.[am]}$PEPTIDE1,PEPTIDE1,3:R3-9:R3$$$V2.0)	8.8	0.34
CC(C)C[C@@H]1NC(=O)[C@H]([C@@H](C)O)NC(=O)[C@H](CC(=O)O)NC(=O)[C@H](CO)NC(=O)[C@H](Cc2ccc(O)cc2)NC(=O)[C@@H](N)CSSC[C@@H](C(N)=O)NC1=O	0.009	0.13
CC(C)C[C@@H]1NC(=O)[C@H]([C@@H](C)O)NC(=O)[C@H](CC(=O)O)NC(=O)[C@H](C)NC(=O)[C@H](CCCNC(=N)N)NC(=O)[C@@H](N)CSSC[C@@H](C(N)=O)NC1=O (HELM PEPTIDE1{C.R.A.D.T.L.C.[am]}$PEPTIDE1,PEPTIDE1,1:R3-7:R3$$$V2.0)	3.6	2.2
CC(C)C[C@@H]1NC(=O)[C@H]([C@@H](C)O)NC(=O)[C@H](CC(=O)O)NC(=O)[C@H](CO)NC(=O)[C@H](CCCCN)NC(=O)[C@@H](N)CSSC[C@@H](C(N)=O)NC1=O	1.5	0.25
CSCC[C@H](N)C(=O)N[C@@H](CC(=O)O)C(=O)N[C@H]1CSSC[C@@H](C(N)=O)NC(=O)[C@H](CC(C)C)NC(=O)[C@H]([C@@H](C)O)NC(=O)[C@H](CC(=O)O)NC(=O)[C@H](CO)NC(=O)[C@H](CCCN=C(N)N)NC1=O (HELM PEPTIDE1{M.D.C.R.S.D.T.L.C.[am]}$PEPTIDE1,PEPTIDE1,3:R3-9:R3$$$V2.0)	11.8	0.64
CSCC[C@H](NC(=O)[C@H](CC(C)C)NC(=O)[C@H](Cc1c[nH]c2ccccc12)NC(=O)[C@H](CCCN=C(N)N)NC(=O)[C@H](CCC(=O)O)NC(=O)[C@H](Cc1c[nH]c2ccccc12)NC(C)=O)C(=O)N[C@@H](CC(=O)O)C(=O)N[C@H]1CSSC[C@@H](C(=O)NCC(=O)N[C@@H](CCC(=O)O)C(=O)N[C@@H](CO)C(=O)N[C@@H](Cc2c[nH]cn2)C(=O)N[C@@H](CCC(N)=O)C(=O)N[C@@H](CCC(=O)O)C(N)=O)NC(=O)[C@H](CC(C)C)NC(=O)[C@H]([C@@H](C)O)NC(=O)[C@H](CC(=O)O)NC(=O)[C@H](CO)NC(=O)[C@H](CCCN=C(N)N)NC1=O (HELM PEPTIDE1{[ac].W.E.R.W.L.M.D.C.R.S.D.T.L.C.G.E.S.H.Q.E.[am]}$PEPTIDE1,PEPTIDE1,9:R3-15:R3$$$V2.0)	12.1	1.3
CC(C)C[C@@H]1NC(=O)[C@H]([C@@H](C)O)NC(=O)[C@H](CCC(=O)O)NC(=O)[C@H](CO)NC(=O)[C@H](CCCN=C(N)N)NC(=O)[C@@H](N)CSSC[C@@H](C(N)=O)NC1=O	3	30
C[C@@H]1NC(=O)[C@H]([C@@H](C)O)NC(=O)[C@H](CC(=O)O)NC(=O)[C@H](CO)NC(=O)[C@H](CCCN=C(N)N)NC(=O)[C@@H](N)CSSC[C@@H](C(N)=O)NC1=O (HELM PEPTIDE1{C.R.S.D.T.A.C.[am]}$PEPTIDE1,PEPTIDE1,1:R3-7:R3$$$V2.0)	40	23
CC(C)C[C@@H]1NC(=O)[C@H]([C@@H](C)O)NC(=O)[C@H](CC(=O)O)NC(=O)[C@H](CO)NC(=O)[C@H](CCCNC(=N)N)NC(=O)[C@@H](N)CSSC[C@@H](C(N)=O)NC1=O	4.2	0.12
CC(C)C[C@@H]1NC(=O)[C@H]([C@@H](C)O)NC(=O)[C@H](CC(=O)O)NC(=O)[C@H]([C@@H](C)O)NC(=O)[C@H](CCCN=C(N)N)NC(=O)[C@@H](N)CSSC[C@@H](C(N)=O)NC1=O	7.4	2.1
CC(C)C[C@@H]1NC(=O)[C@H]([C@@H](C)O)NC(=O)[C@H](CC(=O)O)NC(=O)[C@H](CO)NC(=O)[C@H](Cc2ccccc2)NC(=O)[C@@H](N)CSSC[C@@H](C(N)=O)NC1=O	0.05	0.55
CC(C)C[C@@H]1NC(=O)[C@H]([C@@H](C)O)NC(=O)[C@H](CC(=O)O)NC(=O)[C@H](CO)NC(=O)[C@H](CCCN=C(N)N)NC(=O)[C@@H](NC(=O)[C@@H](N)CC(=O)O)CSSC[C@@H](C(=O)NCC(=O)N[C@@H](CCC(=O)O)C(N)=O)NC1=O (HELM PEPTIDE1{D.C.R.S.D.T.L.C.G.E.[am]}$PEPTIDE1,PEPTIDE1,2:R3-8:R3$$$V2.0)	8.3	0.26
CC[C@H](C)[C@@H]1NC(=O)[C@H](CCCN=C(N)N)NC(=O)[C@@H](N)CSSC[C@@H](C(N)=O)NC(=O)[C@H](CC(C)C)NC(=O)[C@H]([C@@H](C)O)NC(=O)[C@H](CC(=O)O)NC1=O	1.2	20
CC(C)C[C@@H]1NC(=O)[C@H]([C@@H](C)O)NC(=O)[C@H](CC(=O)O)NC(=O)[C@H](CO)NC(=O)[C@H](CCCNC(=N)N)NC(=O)[C@@H](N)CSSC[C@@H](C(=O)NCC(N)=O)NC1=O (HELM PEPTIDE1{C.R.S.D.T.L.C.G.[am]}$PEPTIDE1,PEPTIDE1,1:R3-7:R3$$$V2.0)	3.8	0.11
CC(C)C[C@@H]1NC(=O)[C@H]([C@@H](C)O)NC(=O)[C@H](CC(N)=O)NC(=O)[C@H](CO)NC(=O)[C@H](CCCNC(=N)N)NC(=O)[C@@H](N)CSSC[C@@H](C(=O)O)NC1=O	2.2	40
CC(C)C[C@H]1NC(=O)[C@H]([C@H](C)O)NC(=O)[C@H](CC(=O)O)NC(=O)[C@H](CO)NC(=O)[C@@H](CCCN=C(N)N)NC(=O)[C@H](N)CSSC[C@H](C(N)=O)NC1=O	> 100	> 100

Source: ChEMBL document CHEMBL1135530, “Selective alpha4beta7 integrin antagonists and their potential as antiinflammatory agents” (J Med Chem, 2002)
